Bioassay records as filed in PubChem.
RORa activator = activators of orphan receptor RORA, primary screen, cell-based, luminescence | Nuclear receptor ROR-alpha (Homo sapiens), P35398 | CHO-K1 Gal4-RORA LBD luciferase reporter; percent increase over mock-subtracted basal signal | activation, % at 10 µM | 65,000 compounds, 1.5% hits | AID 560, 2006;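 active means activation above the mean of all tested compounds plus 3 SD, cut at about 49% in these data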;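 further: 0% = DMSO-treated RORA cells and 100% = added signal equal to DMSO minus mock-transfected cells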
JNK3 blocker = JNK3 kinase activity inhibitors, primary screen, biochemical, human, purified enzyme; HTS; inhibition, % at 8 µM; 60,000 compounds, 0.61% hits; AID 746, 2007; in the data active means inhibition above about 17%;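 further: 0% = DMSO and 100% = reference inhibitor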
MT1-MMP txn act = MT1-MMP promoter reporter activation – cell-based, luciferase luminescence, primary screen; HT1080 MT1-MMP promoter luciferase reporter, overnight; hits give high values; activation factor at 10 µM; 86,000 compounds, 0.16% hits;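 active means activation factor of at least 2 for MT1-MMP transcription at 10 µM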
SF-1 act = activators of human SF-1, primary screen, cell-based, CHO-K1, Gal4-SF-1 LBD, luciferase luminescence. CHO-K1 Gal4-SF-1 LBD luciferase reporter; % increase over DMSO SF-1-specific signal. activation, % at 10 µM. 65,000 compounds, 1.9% hits. Steroidogenic factor 1 (Homo sapiens), Q13285;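 active means activation above the mean activation of all tested compounds plus 3 SD, cut at about 50% in these data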
Target sequence (Q13285 whole entry, looked up, the tested form may be a part): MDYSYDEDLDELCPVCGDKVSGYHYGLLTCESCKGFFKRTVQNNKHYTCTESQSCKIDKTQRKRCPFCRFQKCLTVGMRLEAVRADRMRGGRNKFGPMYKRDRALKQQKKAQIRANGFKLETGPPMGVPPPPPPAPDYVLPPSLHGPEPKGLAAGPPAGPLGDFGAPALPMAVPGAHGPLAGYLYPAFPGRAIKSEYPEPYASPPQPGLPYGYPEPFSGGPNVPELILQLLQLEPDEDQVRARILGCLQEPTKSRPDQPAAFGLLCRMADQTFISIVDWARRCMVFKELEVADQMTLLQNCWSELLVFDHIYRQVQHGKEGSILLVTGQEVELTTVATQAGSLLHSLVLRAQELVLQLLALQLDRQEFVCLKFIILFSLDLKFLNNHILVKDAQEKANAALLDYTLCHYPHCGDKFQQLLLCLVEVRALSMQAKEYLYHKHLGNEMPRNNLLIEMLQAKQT
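Material: Gal4–SF-1 LBD one-hybrid luciferase reporter in CHO-K1 cells | Amount: 4,000 cells per well | Compound dosing: 10 µM single point, 1% DMSO | Schedule: 20 h compound treatment, 37 °C | Measured by: SteadyLite luciferase luminescence | Evaluation: Percent activation versus DMSO | Control set: DMSO-treated SF-1-transfected cells as negative, DMSO-treated mock-transfected cells lacking SF-1 as background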
Active calls of the source: *. Most compounds without a hit are left out; they make up all but 2.3% or so of the library.

Results for COc1ccc(-c2nc(-c3ccncc3)no2)cc1OC ?
RORa activator: 67.6*; JNK3 blocker: -1.8; MT1-MMP txn act: 1.5; SF-1 act: 73.8*

How did O=C1CC(c2cccs2)Sc2nc3ccccc3n21 (stereo not drawn) do in these assays?
RORa activator: 22.9; JNK3 blocker: 1.7; MT1-MMP txn act: 1.4; SF-1 act: 79.8*

What do the screens show for `CN(Cc1cc(=O)[nH]c2ccccc12)C(=O)c1ccccc1`?
RORa activator: 15.4; JNK3 blocker: 8.9; MT1-MMP txn act: 2.2*; SF-1 act: -7.7

Results for COc1cc(N2CCCC2)c(OC)cc1/C=c1/sc2nc3ccccc3n2c1=O ?
RORa activator: 8.7; JNK3 blocker: -4.2; MT1-MMP txn act: 1.5; SF-1 act: 54.4*

Results for CCC1=C2CC[C@H]3C(=O)N(c4ccccc4)C(=O)[C@H]3[C@H]2[C@@]2(Cc3ccccc3)C(=NCCOC)OC(=O)N2C1=O ?
MT1-MMP txn act: 1.2

How did Cc1noc(C(=O)Nc2sc3c(c2C#N)CCC3)c1Cl do in these assays?
RORa activator: 52.0*; JNK3 blocker: 2.0; MT1-MMP txn act: 1.2; SF-1 act: 47.7

Results for CCN(CC)C(=O)Nc1cnc2ccccc2c1 ?
RORa activator: 40.9; JNK3 blocker: 4.7; MT1-MMP txn act: 1.3; SF-1 act: 12.8

How did CCOC(=O)C1=C(C)NC(=O)NC1C(C)C (stereo not drawn) do in these assays?
MT1-MMP txn act: 1.5

Results for O=C(NCc1ccco1)c1cc2c(s1)CCCCC2 ?
RORa activator: 6.7; JNK3 blocker: 1.5; MT1-MMP txn act: 1.4; SF-1 act: 70.3*

How did COc1ccc(-c2cnn(-c3ccccc3)c2N)cc1OC do in these assays?
RORa activator: -7.9; JNK3 blocker: -7.0; MT1-MMP txn act: 0.9; SF-1 act: -5.3

Results for COc1ccc(-c2noc(-c3ccco3)n2)cc1OC ?
RORa activator: 44.2; JNK3 blocker: 2.1; MT1-MMP txn act: 1.1; SF-1 act: 50.5*

How did O=C(Nc1ccc2c(c1)oc1ccccc12)c1ccc2c(c1)OCO2 do in these assays?
RORa activator: 33.5; JNK3 blocker: 2.3; MT1-MMP txn act: 1.2; SF-1 act: 38.0

How did C/C(N)=C(/C#N)C(=O)CSc1nc2ccc(C)cc2[nH]1 do in these assays?
RORa activator: 26.3; JNK3 blocker: 1.5; MT1-MMP txn act: 1.2; SF-1 act: 76.9*

Results for O=C1CCn2nc(-c3ccc(Cl)cc3)cc2N1 ?
RORa activator: 61.3*; JNK3 blocker: 2.8; MT1-MMP txn act: 1.5; SF-1 act: 30.7

What do the screens show for `COc1cccc(C(=O)Nc2cnc(NC(=O)c3ccco3)cc2C)c1`?
RORa activator: 14.0; MT1-MMP txn act: 1.2; SF-1 act: 16.5

What do the screens show for `CN(CCC#N)C(=O)CSc1ncnc2sc(-c3ccccc3)cc12`?
RORa activator: 52.0*; JNK3 blocker: -2.8; MT1-MMP txn act: 1.4; SF-1 act: 30.1

How did c1ccc(-c2csc(Nc3cccnc3)n2)nc1 do in these assays?
RORa activator: 23.9; JNK3 blocker: -2.2; MT1-MMP txn act: 1.6; SF-1 act: 56.6*

How did COCCn1c(SCc2nc3ccccc3s2)nc2ccccc21 do in these assays?
RORa activator: 43.5; JNK3 blocker: 0.9; MT1-MMP txn act: 1.7; SF-1 act: 50.3*

What do the screens show for `CC(=O)Nc1sc2c(c1C#N)CCCCC2`?
RORa activator: -4.7; JNK3 blocker: 3.9; MT1-MMP txn act: 1.2; SF-1 act: 10.3

Results for COc1cc(C(=O)Nc2ccc(N(C)C)cc2)cc(OC)c1OC ?
RORa activator: 84.5*; JNK3 blocker: -13.9; MT1-MMP txn act: 1.6; SF-1 act: 62.3*

How did COc1ccc2nc(/N=C(\N)NC(=O)C(C)(C)C)nc(C)c2c1 do in these assays?
RORa activator: 11.8; JNK3 blocker: -5.5; MT1-MMP txn act: 1.6; SF-1 act: 34.2

How did CCOC(=O)c1ccccc1NC(=O)c1cc2sccc2n1C do in these assays?
RORa activator: 11.6; JNK3 blocker: -8.2; MT1-MMP txn act: 1.1; SF-1 act: -5.7

Results for Cc1cc(C)cc(OCc2nc3ncc(Br)cc3[nH]2)c1 ?
MT1-MMP txn act: 1.1

Results for CCOC(=O)c1sc(Nc2ccccc2)nc1C ?
MT1-MMP txn act: 1.7

Results for CN(C)c1ccc(CNC(=O)C2(C)C=CCN2C(=O)c2ccccc2)cc1 (stereo not drawn) ?
MT1-MMP txn act: 1.1

What do the screens show for `CS(=O)(=O)c1ccc2nc(NC(=O)C3COc4ccccc4O3)sc2c1` (stereo not drawn)?
RORa activator: 7.2; JNK3 blocker: -6.0; MT1-MMP txn act: 1.4; SF-1 act: 52.1*

What do the screens show for `O=C(Cc1ccccc1)Nc1nc(-c2cccs2)cs1`?
RORa activator: 66.7*; JNK3 blocker: 3.5; MT1-MMP txn act: 1.2; SF-1 act: 43.9

How did Cc1cc(C)cc(OCC(=O)OCC(=O)c2c(N)n(C)c(=O)n(C)c2=O)c1 do in these assays?
MT1-MMP txn act: 1.2

Results for Cc1ccccc1-c1noc(-c2ccc(O)cc2)n1 ?
RORa activator: 100.7*; JNK3 blocker: 6.0; MT1-MMP txn act: 1.1; SF-1 act: 33.4

How did c1ccc(-c2cnnc(N3CCCCC3)n2)cc1 do in these assays?
RORa activator: 58.0*; MT1-MMP txn act: 1.3; SF-1 act: 14.5

What do the screens show for `CCn1c(SCc2nc3ccccc3s2)nnc1-c1ccccc1`?
MT1-MMP txn act: 1.5

What do the screens show for `Cc1ccc2nc(SCC(=O)c3cc(C)n(C)c3C)[nH]c2c1`?
MT1-MMP txn act: 1.2

How did CCCc1cc(=O)oc2cc(OCC(=O)N3CCc4ccccc43)ccc12 do in these assays?
MT1-MMP txn act: 1.1

How did Cc1ccc2c(CC(=O)NCc3ccco3)coc2c1C do in these assays?
RORa activator: 52.2*; JNK3 blocker: -4.6; SF-1 act: 23.2

What do the screens show for `Nc1c(C(=O)Nc2ccc(Cl)cc2)oc2ccccc12`?
RORa activator: 74.3*; JNK3 blocker: 6.1; MT1-MMP txn act: 1.7; SF-1 act: 105.7*

How did O=C(Nc1ccon1)c1cc2c(s1)CCCCCC2 do in these assays?
RORa activator: 45.3; JNK3 blocker: 2.8; MT1-MMP txn act: 1.5; SF-1 act: 82.1*

Results for O=C(COc1ccccc1)Nc1ccc(-c2nnc(-c3ccco3)o2)cc1 ?
RORa activator: 48.6; JNK3 blocker: 1.2; MT1-MMP txn act: 1.1; SF-1 act: 65.7*

What do the screens show for `Clc1ccc(Nc2nc(-c3ccncc3)cs2)cc1`?
MT1-MMP txn act: 1.7

How did O=C(NCC1CCCO1)c1coc2nc3ccccc3nc12 (stereo not drawn) do in these assays?
RORa activator: 3.3; JNK3 blocker: 3.0; MT1-MMP txn act: 1.2; SF-1 act: 57.2*
